Activity calls are given as the source filed them. The rule behind the calls is not given here.
Assays:
[1] = tested on: Enterococcus faecalis; assay: Antimicrobial activity against vancomycin-resistant Enterococcus faecalis ATCC 51299 by microbroth dilution assay; assay type: functional
[2] = tested on: Candida albicans; assay: Antimicrobial activity against Candida albicans ATCC 10231 by microbroth dilution assay; assay type: functional
[3] = tested on: Cryptococcus neoformans; assay: Antimicrobial activity against Cryptococcus neoformans ATCC 66031 by microbroth dilution assay; assay type: functional
[4] = tested on: Vero; assay: (§1) Cytotoxicity against African green monkey Vero cells at 150 uM after 72 hrs by MTT assay; assay type: cell-based; conditions: chlorocebus sabaeus, vero, 72 h, 150 µM
How it was run: (§2)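 Vero cells in MEM and HCT-116 cells in RPMI, each with 10% FBS, 1% penicillin–streptomycin and 1% Glutamax. Cells were seeded at 3.0 × 10^4 per well and left to adhere overnight. Medium was replaced, and compounds in DMSO were added to a final 150–0.1 μM. Cells were incubated 72 h at 37 °C in 4.5% CO2 (humidified), then viability was read by MTT.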

[5] = tested on: Streptomyces scabiei; assay: Antimicrobial activity against Streptomyces scabies NRRL B 2795 at 25 ug/disk after 2 days by disk diffusion assay; assay type: functional
How it was run: (§3)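 S. scabies grown 5 days in liquid ISP2, diluted 1:10 in molten ISP2 agar. Paper discs carrying 25 μg compound (applied in 20 μL methanol) were set on a thin agar layer and overlaid with 10 mL of the seeded agar (double-layer method). Plates were incubated 2 days at 30 °C, and inhibition zone diameters were measured.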

[6] = tested on: Staphylococcus aureus; assay: Antimicrobial activity against methicillin-resistant Staphylococcus aureus ATCC 43300 by microbroth dilution assay; assay type: functional
[7] = tested on: Bacillus spizizenii; assay: Antimicrobial activity against Bacillus subtilis ATCC 6633 by microbroth dilution assay; assay type: functional
[8] = tested on: Pseudomonas aeruginosa; assay: Antimicrobial activity against Pseudomonas aeruginosa ATCC 27853 by microbroth dilution assay; assay type: functional
[9] = tested on: HCT16; assay: (§4) Cytotoxicity against human […] cells after 72 hrs by MTT assay; assay type: functional, cell-based; how it was run: as §2
[10] = tested on: Acinetobacter baumannii; assay: Antimicrobial activity against Acinetobacter baumannii ATCC 19606 by microbroth dilution assay; assay type: functional; conditions: ATCC 19606 = CIP 70.34 = JCM 6841
[11] = tested on: Klebsiella pneumoniae; assay: Antimicrobial activity against Klebsiella pneumoniae ATCC 13883 by microbroth dilution assay; assay type: functional
[12] = tested on: Streptomyces scabiei; assay: Antimicrobial activity against Streptomyces scabies LK 82 at 25 ug/disk after 2 days by disk diffusion assay; assay type: functional; how it was run: as §3
[13] = tested on: Escherichia coli; assay: Antimicrobial activity against Escherichia coli ATCC 25922 by microbroth dilution assay; assay type: functional
[14] = tested on: Escherichia coli; assay: Inhibition of Escherichia coli topoisomerase-2-mediated DNA cleavage after 15 mins by agarose gel electrophoresis
[15] = biological target: T1, Topoisomerase I (Bos taurus) (UniProt Q2HPH0); assay: Inhibition of calf thymus topoisomerase-1-mediated supercoiled plasmid DNA relaxation after 15 mins by agarose gel electrophoresis
T1 sequence (whole entry): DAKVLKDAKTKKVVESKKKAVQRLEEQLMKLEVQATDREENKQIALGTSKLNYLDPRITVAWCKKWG
How it was run: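 Calf thymus Topo I (0.5 unit) with negatively supercoiled pBR322 (0.3 μg) in 50 mM Tris-HCl pH 7.5, 1 mM MgCl2, 0.5 mM DTT and 50 μg/mL BSA. Camptothecin was the control. Reactions ran 15 min at 37 °C and were stopped on ice with an EDTA/sarkosyl loading dye. Relaxed versus supercoiled DNA was resolved by agarose gel, in duplicate.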

[16] = biological target: T1, Topoisomerase I (Bos taurus); assay: Inhibition of calf thymus topoisomerase-1-mediated DNA intercalation using relaxed pBR322 after 15 mins
How it was run: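 Unwinding (intercalation) assay: relaxed pBR322 (0.3 μg) with 1 unit calf thymus Topo I in 50 mM Tris-HCl pH 7.5, 1 mM MgCl2, 0.5 mM DTT and 50 μg/mL BSA. Compound was added in DMSO, with ethidium bromide as control. After 15 min at 37 °C, reactions were treated with SDS and proteinase K and phenol-extracted. DNA was run on 1.2% agarose in TAE, and supercoiled DNA was quantified after staining.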

[17] = biological target: T2, DNA topoisomerase 1 (Homo sapiens) (UniProt P11387); assay: Inhibition of topoisomerase-1 (unknown origin)-mediated DNA cleavage after 15 mins by agarose gel electrophoresis
T2 sequence (whole entry): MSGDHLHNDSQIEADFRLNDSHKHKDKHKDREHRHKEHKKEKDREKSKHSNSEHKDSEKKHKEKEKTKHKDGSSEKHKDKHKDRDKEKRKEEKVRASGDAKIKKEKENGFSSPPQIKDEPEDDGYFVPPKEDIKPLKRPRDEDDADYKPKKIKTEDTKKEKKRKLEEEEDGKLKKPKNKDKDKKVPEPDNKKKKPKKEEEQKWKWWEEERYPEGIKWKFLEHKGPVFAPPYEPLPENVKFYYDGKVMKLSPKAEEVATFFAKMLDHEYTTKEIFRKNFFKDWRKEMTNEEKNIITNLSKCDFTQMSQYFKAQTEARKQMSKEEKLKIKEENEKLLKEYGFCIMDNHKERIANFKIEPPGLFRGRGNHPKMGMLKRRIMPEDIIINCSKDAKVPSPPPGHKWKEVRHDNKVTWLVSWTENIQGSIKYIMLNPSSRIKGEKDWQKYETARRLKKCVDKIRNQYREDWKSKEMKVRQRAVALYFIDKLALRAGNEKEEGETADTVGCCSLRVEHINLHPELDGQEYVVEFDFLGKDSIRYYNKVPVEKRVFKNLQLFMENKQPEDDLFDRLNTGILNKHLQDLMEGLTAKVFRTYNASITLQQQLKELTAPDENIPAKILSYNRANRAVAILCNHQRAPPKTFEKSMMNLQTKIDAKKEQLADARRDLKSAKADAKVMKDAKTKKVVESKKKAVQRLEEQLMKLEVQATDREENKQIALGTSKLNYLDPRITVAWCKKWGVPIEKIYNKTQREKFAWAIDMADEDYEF
How it was run: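 Topo I cleavage assay: 2 units Topo I with 0.3 μg pBR322 in the unwinding buffer, with camptothecin as control. Reactions ran 10 min at 37 °C, then SDS to 1% for 10 min, then 40 mM EDTA and 100 μg/mL proteinase K for 15 min at 37 °C. DNA was phenol-extracted and run on 1.2% agarose containing 0.5 μg/mL ethidium bromide. Nicked DNA was compared with and without compound, at least in duplicate.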

[18] = biological target: DNA topoisomerase 2-alpha (Homo sapiens) (UniProt P11388); assay: Inhibition of topoisomerase-2 (unknown origin)-mediated DNA cleavage […] by agarose gel electrophoresis
How it was run: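 Human Topo II cleavage assay: 5 units enzyme with 0.3 μg kDNA in the decatenation buffer without potassium glutamate, with etoposide as control. Reactions ran 10 min at 37 °C, then SDS to 1% for 10 min, then 40 mM EDTA and 100 μg/mL proteinase K for 1 h at 50 °C. Products were run on ethidium-containing 1.2% agarose. Linear DNA was compared with and without compound, at least in duplicate.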

[19] = as §4; assay type: functional, cell-based; how it was run: as §2
[20] = tested on: Vero; assay: Cytotoxicity against African green monkey Vero cells after 72 hrs by MTT assay; assay type: cell-based; conditions: Chlorocebus sabaeus; how it was run: as §2
[21] = as §1; assay type: cell-based; conditions: chlorocebus sabaeus, Vero cells; read-out: GI; how it was run: as §2

DNA topoisomerase 2-alpha (Homo sapiens), sequence (P11388 whole entry): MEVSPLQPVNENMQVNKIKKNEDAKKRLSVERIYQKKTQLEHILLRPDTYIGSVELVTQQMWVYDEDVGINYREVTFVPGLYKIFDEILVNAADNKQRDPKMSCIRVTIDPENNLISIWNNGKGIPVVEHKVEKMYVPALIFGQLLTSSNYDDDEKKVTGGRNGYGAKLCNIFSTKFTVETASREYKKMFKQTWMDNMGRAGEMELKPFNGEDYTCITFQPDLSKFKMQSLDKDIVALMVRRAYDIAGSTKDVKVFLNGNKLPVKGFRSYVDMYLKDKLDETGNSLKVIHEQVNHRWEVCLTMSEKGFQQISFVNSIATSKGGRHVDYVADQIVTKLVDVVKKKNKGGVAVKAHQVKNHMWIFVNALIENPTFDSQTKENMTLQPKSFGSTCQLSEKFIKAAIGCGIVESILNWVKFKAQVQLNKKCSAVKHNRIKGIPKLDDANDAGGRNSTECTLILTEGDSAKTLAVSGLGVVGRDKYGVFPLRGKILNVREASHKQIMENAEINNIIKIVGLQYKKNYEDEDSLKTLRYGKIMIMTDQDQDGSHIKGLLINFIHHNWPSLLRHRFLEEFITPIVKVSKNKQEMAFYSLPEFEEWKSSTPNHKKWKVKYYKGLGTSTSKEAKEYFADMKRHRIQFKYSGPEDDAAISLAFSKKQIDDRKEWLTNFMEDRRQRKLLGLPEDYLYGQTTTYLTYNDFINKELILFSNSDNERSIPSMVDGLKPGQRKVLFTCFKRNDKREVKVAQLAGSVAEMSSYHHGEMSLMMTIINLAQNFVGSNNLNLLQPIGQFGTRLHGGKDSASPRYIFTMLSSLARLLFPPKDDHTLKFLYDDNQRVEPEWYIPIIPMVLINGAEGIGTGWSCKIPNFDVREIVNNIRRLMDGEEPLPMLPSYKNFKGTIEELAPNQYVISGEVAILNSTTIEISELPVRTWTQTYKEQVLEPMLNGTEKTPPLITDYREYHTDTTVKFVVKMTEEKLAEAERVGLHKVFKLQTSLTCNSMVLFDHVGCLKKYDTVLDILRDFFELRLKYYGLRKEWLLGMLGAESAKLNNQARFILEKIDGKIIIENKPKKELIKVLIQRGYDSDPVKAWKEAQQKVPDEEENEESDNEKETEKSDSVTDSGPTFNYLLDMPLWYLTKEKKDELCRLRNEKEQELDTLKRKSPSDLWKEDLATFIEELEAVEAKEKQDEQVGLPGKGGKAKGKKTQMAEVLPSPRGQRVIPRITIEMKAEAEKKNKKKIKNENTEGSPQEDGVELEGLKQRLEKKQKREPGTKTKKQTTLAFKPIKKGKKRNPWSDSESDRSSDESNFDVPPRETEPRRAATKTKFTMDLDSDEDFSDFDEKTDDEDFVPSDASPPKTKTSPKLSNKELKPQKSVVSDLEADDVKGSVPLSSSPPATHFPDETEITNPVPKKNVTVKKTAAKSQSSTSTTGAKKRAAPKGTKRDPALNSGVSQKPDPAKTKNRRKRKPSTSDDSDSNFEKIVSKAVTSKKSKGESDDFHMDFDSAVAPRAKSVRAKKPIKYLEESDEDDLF

| SMILES | MIC [1] [µg/mL] | MIC [2] [µg/mL] | MIC [3] [µg/mL] | Activity [4] | Activity [5] | MIC [6] [µg/mL] | MIC [7] [µg/mL] | MIC [8] [µg/mL] | Activity [9] | MIC [10] [µg/mL] | MIC [11] [µg/mL] | Activity [12] | MIC [13] [µg/mL] | other results |
| --- | --- | --- | --- | --- | --- | --- | --- | --- | --- | --- | --- | --- | --- | --- |
| O=C(O)c1cccc2nc3c(C(=O)O)cccc3nc12 | > 25 | > 25 | > 25 | Non-toxic | inactive | > 25 | > 25 | > 25 | inactive | > 25 | > 25 | inactive | > 25 | – |
| C[C@@H]1O[C@@H](OC(=O)c2ccc(O)cc2)[C@H](O)[C@H](O)[C@H]1O | > 25 | > 25 | > 25 | – | inactive | > 25 | > 25 | > 25 | – | > 25 | > 25 | inactive | > 25 | – |
| CNc1ccc(C(=O)O[C@@H]2O[C@@H](C)[C@H](O)[C@@H](O)[C@H]2O)cc1 | > 25 | > 25 | > 25 | – | inactive | > 25 | > 25 | > 25 | – | > 25 | > 25 | inactive | > 25 | – |
| C[C@@H]1O[C@@H](Oc2cccc3nc4c(C(=O)O)cccc4nc23)[C@H](O)[C@H](O)[C@H]1O [IZUMINOSIDE A] | > 25 | > 25 | > 25 | Non-toxic | inactive | > 25 | > 25 | > 25 | inactive | > 25 | > 25 | inactive | > 25 | – |
| C[C@@H]1O[C@@H](OC(=O)c2cccc3nc4c(C(=O)O)cccc4nc23)[C@H](O)[C@H](O)[C@H]1O [IZUMINOSIDE C] | > 25 | > 25 | > 25 | Non-toxic | inactive | > 25 | > 25 | > 25 | inactive | > 25 | > 25 | inactive | > 25 | – |
| C[C@@H]1O[C@@H](OC(=O)c2cccc3nc4c(C(=O)O[C@@H]5O[C@@H](C)[C@H](O)[C@@H](O)[C@H]5O)cccc4nc23)[C@H](O)[C@H](O)[C@H]1O [SOPHENAZINE A] | > 25 | > 25 | > 25 | – | inactive | > 25 | > 25 | > 25 | – | > 25 | > 25 | inactive | > 25 | inhibition [14]: inactive; inhibition [15]: inactive; inhibition [16]: inactive; inhibition [17]: inactive; inhibition [18]: inactive; EC50 [19]: 18 µM; EC50 [20]: 84 µM |
| CC(=O)O[C@@H]1[C@@H](O)[C@H](C)O[C@@H](OC(=O)c2cccc3nc4c(C(=O)O[C@@H]5O[C@@H](C)[C@H](O)[C@@H](O)[C@H]5O)cccc4nc23)[C@@H]1O [SOPHENAZINE B] | > 25 | > 25 | > 25 | – | inactive | > 25 | > 25 | > 25 | – | > 25 | > 25 | inactive | > 25 | inhibition at 72 h, 150 µM [21]: 30%; EC50 [19]: 52 µM |
| CC(=O)O[C@@H]1[C@@H](O)[C@H](C)O[C@@H](OC(=O)c2cccc3nc4c(C(=O)O[C@@H]5O[C@@H](C)[C@H](O)[C@@H](OC(C)=O)[C@H]5O)cccc4nc23)[C@@H]1O [SOPHENAZINE C] | > 25 | > 25 | > 25 | – | inactive | > 25 | > 25 | > 25 | – | > 25 | > 25 | inactive | > 25 | – |
| C[C@@H]1O[C@@H](OC(=O)c2cccc3nc4c(O[C@@H]5O[C@@H](C)[C@H](O)[C@@H](O)[C@H]5O)cccc4nc23)[C@H](O)[C@H](O)[C@H]1O [SOPHENAZINE D] | > 25 | > 25 | > 25 | Non-toxic | inactive | > 25 | > 25 | > 25 | inactive | > 25 | > 25 | inactive | > 25 | – |
| COC(=O)c1cccc2nc3c(O[C@@H]4O[C@@H](C)[C@H](O)[C@@H](O)[C@H]4O)cccc3nc12 [SOPHENAZINE E] | > 25 | > 25 | > 25 | Non-toxic | inactive | > 25 | > 25 | > 25 | inactive | > 25 | > 25 | inactive | > 25 | – |
| C[C@@H]1O[C@@H](Oc2cccc3nc4c(O[C@@H]5O[C@@H](C)[C@H](O)[C@@H](O)[C@H]5O)cccc4nc23)[C@H](O)[C@H](O)[C@H]1O [SOPHENAZINE F] | > 25 | > 25 | > 25 | – | inactive | > 25 | > 25 | > 25 | – | > 25 | > 25 | inactive | > 25 | EC50 [19]: 45 µM |

Source: ChEMBL document CHEMBL2331235, “Solphenazines A-F, glycosylated phenazines from Streptomyces sp. strain DL-93” (J Nat Prod, 2013)
